Assay results: the RNAGym collection of RNA variant scans (doi:10.1126/science.aae0568)
Variants at the floor of the assay were thinned out.

B1: tRNA (parent)
chain: GUUCCGUUGGCGUAAUGGUAACGCGUCUCCCUCCUAAGGAGAAGACUGCGGGUUCGAGUCCCGUACGGAACG

Variants of: B1
Assay: yeast fitness relative to wild type (ratio to wild type); higher = fitter; tRNA-Arg(CCU), competitive growth, 37 C, YPD
Method in brief: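 Gene amplicons from the start population and from each of six end populations were read by 100-nucleotide paired-end sequencing. Those end populations came from pooled Saccharomyces cerevisiae strains carrying tRNA-Arg(CCU) gene variants at the native locus, competed in YPD at 37°C for 24 hours. Fitness relative to wild type was worked out from changes in genotype frequencies. Genotypes needed ≥ 100 starting reads, and estimates < 0.5 were set to 0.5.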

Row | Variant | yeast fitness
1 | C4A U47A | 0.857
2 | C4A U47A C61U | 0.545
3 | C4A U47A G48C | 0.559
4 | C4A U47C A70C | 0.749
5 | C4A U47G | 0.686
6 | C4A U53A G67U | ≤ 0.5
7 | C4A U53C | 0.691
8 | C4A U53C G68C | 0.553
9 | C4A U53C U64A | ≤ 0.5
10 | C4A U54C U59A | 0.542
11 | C4A U59A | 0.664
12 | C4A U59C | 0.944
13 | C4A U64C | 0.923
14 | C4A U64G | 0.641
15 | C4G A14C | 0.568
16 | C4G A14C A20C A40G G44C U53C C55A A65U | ≤ 0.5
17 | C4G A14C A42G | ≤ 0.5
18 | C4G A14C C22U U47C | ≤ 0.5
19 | C4G A14C C30U A40U C49U | 0.504
20 | C4G A14C C30U A40U G52C G67A | ≤ 0.5
21 | C4G A14C C31U U35A U47G | ≤ 0.5
22 | C4G A14C G25C | 0.8
23 | C4G A14C G25C U54A C66G | ≤ 0.5
24 | C4G A14C G48A C49U | ≤ 0.5

Row | Variant | yeast fitness
25 | C4G A14C G50C C62G | ≤ 0.5
26 | C4G A14C U47C | ≤ 0.5
27 | C4G A14G | 0.78
28 | C4G A14G A37U G38A A70U | 0.628
29 | C4G A14G A37U G38A G63C | ≤ 0.5
30 | C4G A14G A69C | 0.508
31 | C4G A14G A69U | 0.52
32 | C4G A14G C24U U32G A43G C66U | ≤ 0.5
33 | C4G A14G C33U | ≤ 0.5
34 | C4G A14G G44C U47A | ≤ 0.5
35 | C4G A14G G63A | ≤ 0.5
36 | C4G A14G G68A | 0.59
37 | C4G A14G U26C A36G A37C | ≤ 0.5
38 | C4G A14G U26C A36G A37C G51C | ≤ 0.5
39 | C4G A14U | 0.78
40 | C4G A14U C24G C31G C61G | ≤ 0.5
41 | C4G A14U C30U G48C | ≤ 0.5
42 | C4G A14U C31U A40G | ≤ 0.5
43 | C4G A14U C34U | 0.591
44 | C4G A14U C46U C60U A65C | ≤ 0.5
45 | C4G A14U C60A | 0.553
46 | C4G A14U C66U | ≤ 0.5
47 | C4G A15C C29G G48A | ≤ 0.5
48 | C4G A15C C46A G67A | ≤ 0.5

Row | Variant | yeast fitness
49 | C4G A15C G50C U54C | ≤ 0.5
50 | C4G A15C U19A | ≤ 0.5
51 | C4G A15C U28C C55G A57U | ≤ 0.5
52 | C4G A15G A37U A40C G48A G50C | 0.515
53 | C4G A15G C29A C34U C66G | ≤ 0.5
54 | C4G A15G G23A C34G | 0.538
55 | C4G A15G G23A C34G G67U | ≤ 0.5
56 | C4G A15G G23A C34G G68A | ≤ 0.5
57 | C4G A15U A21G G56A | 0.626
58 | C4G A15U A37U | 0.541
59 | C4G A15U C29A G48A A65U | 0.53
60 | C4G A15U C34G A36C | ≤ 0.5
61 | C4G A15U G18C G23C C24G G56C | ≤ 0.5
62 | C4G A15U G18C G23C C24G G56C A70G | 0.586
63 | C4G A15U G56C U59A | ≤ 0.5
64 | C4G A15U U54G C55U | 0.51
65 | C4G A20C | 0.8
66 | C4G A20C C30A C31G C34A A37G C49A A57C G63A | ≤ 0.5
67 | C4G A20C U26G C33U G44C U59A G67A | ≤ 0.5
68 | C4G A20G | 0.966
69 | C4G A20G A43G | 0.502
70 | C4G A20G A70C | 0.758
71 | C4G A20G C27A C46U A65U | ≤ 0.5
72 | C4G A20G C27G C29G C55A A57U A69U | 0.629

Row | Variant | yeast fitness
73 | C4G A20G G39A A45C | ≤ 0.5
74 | C4G A20U | 0.659
75 | C4G A20U A43C G50A | ≤ 0.5
76 | C4G A20U A57U | ≤ 0.5
77 | C4G A20U A57U C62U | ≤ 0.5
78 | C4G A20U A57U C66U | ≤ 0.5
79 | C4G A20U C29G C31A G38A | ≤ 0.5
80 | C4G A20U C31G | 0.555
81 | C4G A20U C31G A65U | ≤ 0.5
82 | C4G A20U C60G C62G | 0.584
83 | C4G A20U C60U A70U | 0.651
84 | C4G A20U C61G | ≤ 0.5
85 | C4G A20U C66U | ≤ 0.5
86 | C4G A20U G25A | ≤ 0.5
87 | C4G A20U G41A A57C | ≤ 0.5
88 | C4G A20U G50A G58C C66U | ≤ 0.5
89 | C4G A20U G58C | ≤ 0.5
90 | C4G A20U G67A | ≤ 0.5
91 | C4G A21C C22U | 0.626
92 | C4G A21C C22U C61U | ≤ 0.5
93 | C4G A21C C27A U28G | 0.614
94 | C4G A21C C30A G51A | 0.747
95 | C4G A21C C49A A65G | ≤ 0.5
96 | C4G A21C G23C A36U A57U C60G G68C | ≤ 0.5

Row | Variant | yeast fitness
97 | C4G A21C G39C A42U G48C | ≤ 0.5
98 | C4G A21G | 0.997
99 | C4G A21G A36U U59A | 0.502
100 | C4G A21G A43C C46A A57C C62G C66U | ≤ 0.5
101 | C4G A21G A45U C49U C60A | ≤ 0.5
102 | C4G A21G A45U C49U U64A | 0.556
103 | C4G A21G C22U U28A U35C | ≤ 0.5
104 | C4G A21G C24G C34U U53C C55G C62A | ≤ 0.5
105 | C4G A21G G50A | 0.718
106 | C4G A21G G67C | 0.631
107 | C4G A21G U28A A69U | ≤ 0.5
108 | C4G A21U | 0.696
109 | C4G A21U A36C C61A | 0.615
110 | C4G A21U C33U A42G A57U | 0.683
111 | C4G A21U C49U G56C | ≤ 0.5
112 | C4G A21U C66G | ≤ 0.5
113 | C4G A36C | 0.745
114 | C4G A36G G48A | 0.533
115 | C4G A36G U59C | 0.667
116 | C4G A36U | 0.663
117 | C4G A36U C60G | 0.655
118 | C4G A36U C62G | 0.54
119 | C4G A36U G58A | ≤ 0.5
120 | C4G A36U U53A G68A A69G | ≤ 0.5

Row | Variant | yeast fitness
121 | C4G A37C | 0.773
122 | C4G A37C G38A G63A | ≤ 0.5
123 | C4G A37G G51A A57G | 0.523
124 | C4G A37U C49A G52A C55U G56A | 0.688
125 | C4G A37U G51A G52C U59C | ≤ 0.5
126 | C4G A40C | 0.811
127 | C4G A40C C49G C55G A69U | ≤ 0.5
128 | C4G A40G A45U | ≤ 0.5
129 | C4G A40G G48A G56C | ≤ 0.5
130 | C4G A40U A42C A57G C62G | ≤ 0.5
131 | C4G A40U A42C C61G | ≤ 0.5
132 | C4G A40U A42C C66U | 0.52
133 | C4G A40U A45U G67A | ≤ 0.5
134 | C4G A40U A45U U47C | ≤ 0.5
135 | C4G A40U C46U G67U | 0.602
136 | C4G A40U C62A | 0.638
137 | C4G A40U C66U | 0.571
138 | C4G A42C | 0.78
139 | C4G A42G | 0.897
140 | C4G A42G A45U | 0.67
141 | C4G A42U G48A | 0.575
142 | C4G A42U G68C | ≤ 0.5
143 | C4G A43C A45G | 0.629
144 | C4G A43C C61A | 0.551

Row | Variant | yeast fitness
145 | C4G A43G | 0.729
146 | C4G A43G G51C | ≤ 0.5
147 | C4G A43U | 0.856
148 | C4G A43U G51C | ≤ 0.5
149 | C4G A45C | 0.767
150 | C4G A45C A69U | 0.789
151 | C4G A45G C62A | 0.554
152 | C4G A45U A70C | 0.808
153 | C4G A45U C49U | 0.502
154 | C4G A45U C49U A65U | ≤ 0.5
155 | C4G A45U C62U G68A | ≤ 0.5
156 | C4G A57G | 0.728
157 | C4G A57U | 0.757
158 | C4G A57U U59G | ≤ 0.5
159 | C4G A65C | 0.733
160 | C4G A69U | 0.775
161 | C4G A69U A70C | 0.771
162 | C4G A70C | 1.08
163 | C4G A70G | 0.909
164 | C4G A70U | 0.806
165 | C4G C5A C11U C27G A65U G68U | ≤ 0.5
166 | C4G C5A C11U G18C C46G | ≤ 0.5
167 | C4G C5A C24U | ≤ 0.5
